VIM-2 inh: blocks Pseudomonas aeruginosa VIM-2 metallo-beta-lactamase. actives 0.89% (n = 290,000). purified VIM-2, nitrocefin hydrolysis, epi-absorbance fluorescence. inhibition, % at 5.6 µM;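 active means inhibition above the mean of all tested compounds plus 3 SD, cutoff set per screening run, cut at about 7.5% in these data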;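 further: red hydrolysis product quenches plate fluorescence so inhibitors raise well fluorescence; 0% = enzyme with DMSO and 100% = DMSO without enzyme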
FID counter: fluorescent intercalator displacement, NS3 helicase counter-screen | DNA fluorescent intercalator displacement, fluorescence | actives 0.17% (n = 290,000) | inhibition, % at 7.9 µM | AID 1845; in the data active means inhibition above about 37%;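 further: 0% = vehicle and 100% = reference compound; higher means more ethidium bromide displaced from hairpin DNA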
PvdQ acylase: blocks Pseudomonas aeruginosa PvdQ acylase activity. purified PvdQ acylase, fluorescence plate reader. inhibition, % at 10 µM. actives 0.063% (n = 340,000). AID 488965; in the data active means inhibition above about 30%, passing the limit was not always enough;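 further: 0% = vehicle neutral wells and 100% = reference inhibitor wells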
IMP-1 inh: inhibitors of Pseudomonas aeruginosa IMP-1 metallo-beta-lactamase | purified IMP-1, nitrocefin hydrolysis, epi-absorbance fluorescence | inhibition, % at 5.6 µM | actives 0.45% (n = 290,000);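 active means inhibition above the mean plus 3 SD of all compounds in the same screening run, cut at about 4.5% in these data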;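 further: 0% = IMP-1 with DMSO and 100% = DMSO wells lacking enzyme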
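System – purified recombinant IMP-1 beta-lactamase · Input – IMP-1 dispensed at 0.2 nM · Timing – 15 min preincubation plus 25 min reaction at 25 °C · Signal – Epi-absorbance fluorescence, 480 nm excitation, 530 nm emission · Measure – percent IMP-1 inhibition derived from blank-referenced optical density · Controls – Enzyme-plus-DMSO low control, enzyme-free DMSO high control · Replication – singlicate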
RAD54 inh: blocks human RAD54 Holliday junction branch migration; Q92698; AID 602329; inhibition, % at 10.4 µM; FAM/BHQ fluorescence; actives 0.14% (n = 360,000);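 active means mean normalized replicate activity at least 40 and at least half of replicates scoring 40 or more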;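 further: 0% = median of neutral control wells and 100% = median of positive control wells; inhibitors cause a drop in the FAM fluorescence signal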
Target sequence (Q92698 whole entry, looked up): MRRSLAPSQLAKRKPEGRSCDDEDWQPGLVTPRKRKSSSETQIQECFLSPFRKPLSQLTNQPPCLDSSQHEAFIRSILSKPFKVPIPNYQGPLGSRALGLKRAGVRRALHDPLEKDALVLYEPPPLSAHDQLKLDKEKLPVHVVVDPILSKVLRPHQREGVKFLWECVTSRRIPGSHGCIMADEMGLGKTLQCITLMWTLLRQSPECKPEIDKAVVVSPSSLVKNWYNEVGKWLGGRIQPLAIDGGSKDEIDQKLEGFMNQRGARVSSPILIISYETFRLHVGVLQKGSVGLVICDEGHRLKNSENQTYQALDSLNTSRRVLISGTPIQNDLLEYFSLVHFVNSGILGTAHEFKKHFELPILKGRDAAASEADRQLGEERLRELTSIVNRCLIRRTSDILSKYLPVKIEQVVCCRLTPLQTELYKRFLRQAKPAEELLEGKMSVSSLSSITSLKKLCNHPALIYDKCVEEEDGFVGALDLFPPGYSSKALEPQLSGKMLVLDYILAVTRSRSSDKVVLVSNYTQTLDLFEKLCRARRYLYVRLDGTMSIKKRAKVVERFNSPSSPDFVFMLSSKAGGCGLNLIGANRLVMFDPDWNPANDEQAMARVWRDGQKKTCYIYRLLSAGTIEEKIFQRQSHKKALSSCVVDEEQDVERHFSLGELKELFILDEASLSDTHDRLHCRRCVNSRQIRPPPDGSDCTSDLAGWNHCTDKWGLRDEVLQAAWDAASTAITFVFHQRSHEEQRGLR
An asterisk follows results filed as active; nt = no result shown. A selection: hits, their analogues and other compounds. The true share with any hit is near 1%.

SMILES	VIM-2 inh	FID counter	PvdQ acylase	IMP-1 inh	RAD54 inh
O=C(Cc1ccccc1)N1C[C@@H]2[C@H](c3ccccc31)[C@H](CO)N2C(=O)Cc1ccccc1	nt	nt	nt	nt	0
O=C(Nc1ccccc1F)N[C@H]1CC[C@@H](CCNC(=O)C2CCC2)O[C@@H]1CO	nt	nt	nt	nt	0
Cc1ccc(NC(=O)CCc2c(C)nc3ncnn3c2C)nc1	1	-5	-12	5.2*	-8
COc1ccc(-n2cc(CNC3CCN(C)CC3)c(-c3cccc(F)c3)n2)cc1	2	42*	2	-1	nt
C[C@@H]1CN([C@@H](C)CO)C(=O)c2cccc(NC(=O)NC3CCCCC3)c2O[C@@H]1CN(C)Cc1ccncc1	nt	nt	nt	nt	-7
CSc1nnc(-c2cccc(NC(=S)NN)c2)o1	9.7*	-11	3	-4	nt
Oc1ccc(CN2CCCCC2)c2cccnc12	0	-1	-7	-3	-5
COc1ccc(C(=O)CC2OC(=O)c3ccccc32)cc1OC (stereo not given)	0	-9	-9	4.9*	-6
CC(C)n1c(NCCO)nc2ccccc21	-4	0	-3	-3	nt
Cc1sc2c(c1C)C(O)=C(C(=O)Nc1ccccc1)S(=O)(=O)N2C	0	-18	-6	4.6*	nt
CCOC(=O)c1cnc2c(C)c(C)ccc2c1NCCN1CCOCC1	8.6*	15	-14	-2	20
CC(C)C(=O)NC(=S)Nc1ccccc1C(=O)Nc1ccccc1	-3	-6	-5	19*	nt
S=C(Nc1cccc(Cl)c1)N(CCCN1CCCC1)Cc1cccn1Cc1ccc(Cl)cc1	-3	36	-12	-3	-5
NCC[C@@H]1CC[C@@H](NC(=O)C2CCCCC2)[C@@H](CO)O1	nt	nt	nt	nt	3
COc1ccc(-c2cc(C(=O)OCC(=O)N(C)C)c3ccccc3n2)cc1	1	-22	1	4.7*	8
O=C(Nc1ccccc1)N1C[C@H]2[C@@H](c3ccccc31)[C@H](CO)N2C(=O)c1ccccc1F	nt	nt	nt	nt	0
Cn1cc(C(=O)C(F)(F)F)c2ccccc21	2	8	-14	5.8*	-8
C[C@@H]1CN([C@H](C)CO)S(=O)(=O)c2ccc(C3=CCCC3)cc2O[C@H]1CN(C)Cc1ccncc1	nt	nt	nt	nt	-5
CCOC(=O)CC(=O)CSc1ccc2nnc(-c3ccc(F)cc3)n2n1	3	-16	-3	0	2
CNCC[C@H](Oc1cccc2ccccc12)c1cccs1	1	41*	11	1	21
CCOC(=O)C(=CNc1ccc(C(F)(F)F)cc1)C(=O)OCC	-2	-17	-20	-3	nt
CCC(=O)Nc1ccc2c(c1)OC[C@H](C)N(C(=O)CC1CC1)C[C@@H](C)[C@H](OC)CN(C)C2=O	nt	nt	nt	nt	2
Oc1c(C=Nc2cccc3cccnc23)sc2ccccc12	9.7*	-8	nt	-2	nt
O=S(=O)(O)c1cc(O)c2c(O)c(N=Nc3cc(Cl)ccc3O)c(S(=O)(=O)O)cc2c1	-8	-31	-1	5.7*	13
Cc1ccc[n+](/C(C(=S)NCc2ccco2)=C(/[O-])c2ccccc2Cl)c1	-3	0	10	5.6*	8
SMILES	VIM-2 inh	FID counter	PvdQ acylase	IMP-1 inh	RAD54 inh
Cc1ccc2c(c1C)NC(C)CC2C (stereo not given)	2	2	-9	5.0*	-16
CCNc1ccc(Br)cc(C(=O)/C=C/c2ccccc2Cl)c1=O	0	-19	-1	11*	6
COc1cc(C2c3sc(=O)[nH]c3SC3C4CCC(C4)C23)ccc1O (stereo not given)	8.8*	-18	-2	3	-2
CC(C)CC#Cc1cnc2c(c1)C(=O)N([C@@H](C)CO)C[C@@H](C)[C@H](CN(C)Cc1ccccc1C(=O)O)O2	nt	nt	nt	nt	2
C#CCOCCOCCOCCNc1nc(N2CCN(C(=O)[C@H]([C@@H](C)CC)n3cc([C@@H](N)CO)nn3)CC2)nc(N2CCN(C(=O)[C@H](Cc3cc4ccccc4[nH]3)n3cc([C@@H](N)C(C)CC)nn3)CC2)n1 (stereo not given in full)	-4	41*	nt	7.0*	nt
O=C(O)C1CSC2c3ccccc3C(=O)N12 (stereo not given)	-3	-4	-18	11*	-10
COc1cccc(CN(C)C(=O)c2ccc(S(=O)(=O)Nc3ccccc3F)cc2)c1OC	nt	nt	0	nt	-7
Cc1cc(C)n2cnnc2n1	-1	-3	nt	-3	-2
C[C@@H]1CN([C@@H](C)CO)C(=O)c2cc(NC(=O)C3CCCCC3)ccc2O[C@@H](C)CCCCO[C@@H]1CN(C)C(=O)c1ccncc1	nt	nt	nt	nt	-1
Cc1[nH]c2ccccc2c1C(=O)COC(=O)c1ccc[n+]([O-])c1	8.9*	-9	-2	2	nt
CC(C)(C)c1ccc(/C=N/n2cnnc2)cc1	0	-3	-24	-5	nt
CCOc1ccc(-c2cn3ccccc3n2)cc1	0	1	50*	0	nt
CC1(C)CC(NCCN2CCN(C3=CC(=C(C#N)C#N)CC(C)(C)C3)CC2)=CC(=C(C#N)C#N)C1	-2	-4	-4	-1	nt
Oc1ccc(/C=N/Nc2nn3cnnc3c3ccccc23)cc1	8.8*	-11	-9	-4	nt
O=C(NCCCN1CCCCCC1)c1ccc2c(Cl)c3c(nc2c1)CCCC3	1	-1	-8	-4	nt
Cc1ccnc(NC(=O)CCc2c(C)nc3ncnn3c2C)c1	-2	-3	-4	1	-4
Cc1cccc(N=C2NC(=O)/C(=C/C=C/c3ccco3)S2)c1C	-2	-17	2	4.8*	nt
C[C@H]1CN([C@@H](C)CO)C(=O)Cc2cc(NS(C)(=O)=O)ccc2O[C@@H]1CN(C)C(=O)Nc1ccc2c(c1)OCO2	nt	nt	nt	nt	0
Cn1c(C(=O)NCCN2CCN(c3ccccc3F)CC2)cc2c(=O)n(C)c3ccccc3c21	8.8*	1	-6	-1	12
O=C(OCc1ccc(F)cc1)c1ccc2c(c1)-c1ccccc1C2=O	-2	1	-10	4.6*	nt
Cc1ccc(S(=O)(=O)Nc2ccc3c(c2)C(=O)N([C@H](C)CO)C[C@@H](C)[C@H](CN(C)C(=O)CCC(F)(F)F)OCCCC[C@@H](C)O3)cc1	nt	nt	nt	nt	2
C[C@H]1CCCCO[C@H](CN(C)CC2CCCCC2)[C@@H](C)CN([C@@H](C)CO)C(=O)c2cc(NC(=O)Nc3ccc(F)cc3)ccc2O1	nt	nt	nt	nt	0
CO[C@H]1CN(C)C(=O)c2cc(NC(=O)C3CCCC3)ccc2OC[C@H](C)N(CC2CC2)C[C@@H]1C	nt	nt	nt	nt	-8
O=C(OCCNc1nc(-c2ccccc2)nc2ccccc12)c1ccncc1	9.6*	7	5	-5	8
O=C(O)C1=C(C(=O)Nc2cc(C(F)(F)F)ccc2Cl)CCCC1	4	-4	-25	9.9*	nt
Cc1ccc[n+](C(C(=S)NCc2ccco2)=C([O-])c2ccccc2Cl)c1	nt	nt	-14	nt	nt
C[C@@H]1CCCCO[C@@H](CN(C)S(=O)(=O)c2ccc(Cl)cc2)[C@@H](C)CN([C@@H](C)CO)C(=O)c2cc(NC(=O)NC3CCCCC3)ccc2O1	nt	nt	nt	nt	-6
Cc1ccc2scc(CN3CCCC3)c2c1	nt	nt	38*	nt	-5
